Laboratory results reported in ChEMBL document CHEMBL2169837 (J Med Chem, 2012).
Activity calls are given as the source filed them. The calls are words filed in the database; no cut-off is given here.

Experiments:
[1] = Binding affinity to vasopressin V2 receptor in rabbit kidney membranes; format: cell membranes, Oryctolagus cuniculus, Membrane
Vasopressin V2 receptor [2] = target: T1, Vasopressin V2 receptor (Homo sapiens, UniProt P30518); test: Antagonist activity at human vasopressin V2 receptor expressed in CHO cells assessed as inhibition of AVP-induced cAMP accumulation after 30 mins by TR-FRET based HTRF assay; format: functional, cell-based
Procedure, shortened: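 CHO cells stably expressing human V2R, 5 × 10^3 per well on polyornithine, used 24 h after seeding. Incubated 30 min at 37 °C with compound (10−12 to 10−5 M) plus phosphodiesterase inhibitor RO 201724 0.1 mM. Antagonist mode run with 1 nM AVP. Cells lysed and cAMP read by HTRF (TR-FRET). Kact/Kinact from three independent experiments in triplicate, mean ± SEM.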

Vasopressin V2 receptor [3] = target: T1, Vasopressin V2 receptor; test: Agonist activity at human vasopressin V2 receptor expressed in CHO cells assessed as cAMP accumulation after 30 mins by TR-FRET based HTRF assay; format: functional, cell-based
Procedure, shortened: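 CHO cells stably expressing human V2R, 5 × 10^3 per well on polyornithine, used 24 h after seeding. Cells lysed and cAMP read by HTRF (TR-FRET). Kact/Kinact from three independent experiments in triplicate, mean ± SEM.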

Oxytocin receptor [4] = target: T2, Oxytocin receptor (Homo sapiens, UniProt P30559); test: Binding affinity to oxytocin receptor
T2 sequence (P30559 whole entry): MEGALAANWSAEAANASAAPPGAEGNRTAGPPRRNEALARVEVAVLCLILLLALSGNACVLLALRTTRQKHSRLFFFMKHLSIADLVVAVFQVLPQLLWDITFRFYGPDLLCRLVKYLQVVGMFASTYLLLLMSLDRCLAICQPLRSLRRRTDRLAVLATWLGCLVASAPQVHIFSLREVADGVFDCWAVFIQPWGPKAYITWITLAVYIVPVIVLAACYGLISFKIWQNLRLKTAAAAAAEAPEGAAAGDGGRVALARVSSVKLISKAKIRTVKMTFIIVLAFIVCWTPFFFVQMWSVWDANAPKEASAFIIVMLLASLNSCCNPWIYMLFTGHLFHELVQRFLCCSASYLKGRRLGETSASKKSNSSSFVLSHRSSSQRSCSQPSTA
Procedure, shortened: (§1)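 Membranes (5 μg protein) from CHO cells stably expressing human V2R, V1aR, V1bR or OTR. Incubated 30 min at 30 °C in 50 mM Tris-HCl pH 7.4, 5 mM MgCl2, 1 mg/mL BSA with [3H]-AVP (1−2 nM) and competitor from 100 pM to 100 μM. Nonspecific binding with 10 μM AVP. GF/C filtration; Ki by nonlinear least-squares regression. Triplicate, at least three membrane batches.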

Vasopressin V1a receptor [5] = target: T3, Vasopressin V1a receptor (Homo sapiens, UniProt P37288); test: Binding affinity to vasopressin V1a receptor; procedure, shortened: as §1
Target sequence in this assay (P37288 whole entry): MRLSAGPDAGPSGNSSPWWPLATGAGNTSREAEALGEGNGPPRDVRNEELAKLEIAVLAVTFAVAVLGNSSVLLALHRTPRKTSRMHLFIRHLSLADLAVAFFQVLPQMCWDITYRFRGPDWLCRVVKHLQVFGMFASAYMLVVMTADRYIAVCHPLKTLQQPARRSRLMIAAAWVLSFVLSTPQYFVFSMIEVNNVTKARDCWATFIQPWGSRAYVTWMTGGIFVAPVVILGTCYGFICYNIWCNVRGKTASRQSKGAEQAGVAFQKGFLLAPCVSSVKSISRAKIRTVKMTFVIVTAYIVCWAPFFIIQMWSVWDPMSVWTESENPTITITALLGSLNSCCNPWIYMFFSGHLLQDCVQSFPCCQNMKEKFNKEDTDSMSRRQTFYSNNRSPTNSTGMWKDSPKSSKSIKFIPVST

Vasopressin V2 receptor [6] = target: T1, Vasopressin V2 receptor; test: Displacement of [3H]-AVP from human vasopressin V2 receptor expressed in CHO cells after 30 mins; format: cell-based
[7] = target: Vasopressin V2 receptor (Oryctolagus cuniculus); test: Binding affinity to vasopressin V2 receptor
Vasopressin V2 receptor [8] = target: T1, Vasopressin V2 receptor; test: Binding affinity to SNAP-tagged vasopressin V2 receptor expressed in COS7 cells assessed as interaction with vasopressin V2/V1a receptor dimer after 1 hr by FRET assay; format: cell-based; conditions: COS-7
Procedure, shortened: (§2)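 Cos7 cells expressing SNAP-V1a, SNAP-V2 or both, 50000 cells/well. Incubated overnight at 4 °C with one donor plus one acceptor fluorescent ligand, each near its Kd. Signal given as %ΔF from the 665/620 ratio (excitation 335 nm) against mock cells. Receptor expression measured by SNAP-Lumi4-Tb labeling (100 nM, 1 h, room temperature), read at 620 nm.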

Vasopressin V2 receptor [9] = target: T1, Vasopressin V2 receptor; test: Binding affinity to SNAP-tagged vasopressin V2 receptor expressed in COS7 cells after 1 hr by FRET assay; format: cell-based; conditions: COS-7; procedure, shortened: as §2
Homo sapiens = organism: Homo sapiens; test: Selectivity ratio of Ki for human oxytocin receptor to Ki for human vasopressin V2 receptor
Oxytocin receptor [10] = target: T2, Oxytocin receptor; test: Displacement of [3H]-AVP from human oxytocin receptor expressed in CHO cells after 30 mins; format: cell-based
[11] = target: T4, Vasopressin V1b receptor (Homo sapiens) (UniProt P47901); test: Displacement of [3H]-AVP from human vasopressin V1b receptor expressed in CHO cells at 10 uM after 30 mins; format: cell-based
T4 sequence (whole entry): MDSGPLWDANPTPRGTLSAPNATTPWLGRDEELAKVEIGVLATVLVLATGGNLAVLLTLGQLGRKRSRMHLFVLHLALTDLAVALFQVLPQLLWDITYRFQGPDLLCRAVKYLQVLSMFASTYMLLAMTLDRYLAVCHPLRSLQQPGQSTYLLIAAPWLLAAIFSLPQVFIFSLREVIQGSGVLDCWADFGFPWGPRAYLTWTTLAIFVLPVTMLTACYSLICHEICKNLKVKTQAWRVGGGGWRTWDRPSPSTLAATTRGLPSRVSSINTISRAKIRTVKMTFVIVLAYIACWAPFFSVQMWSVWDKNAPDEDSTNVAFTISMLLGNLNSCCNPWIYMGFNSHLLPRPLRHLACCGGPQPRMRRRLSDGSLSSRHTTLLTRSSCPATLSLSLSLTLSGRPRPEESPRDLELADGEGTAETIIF
Procedure, shortened: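 Human OTR, V1aR or V1bR membranes from CHO cells, [3H]-AVP displacement with compound at a single 10 μM concentration, 30 min at 30 °C in Tris-HCl pH 7.4/MgCl2/BSA buffer.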

Vasopressin V1b receptor = target: T5, Vasopressin V1b receptor (Homo sapiens, UniProt P47901); test: Displacement of [3H]-AVP from human vasopressin V1b receptor expressed in CHO cells after 30 mins; format: cell-based
T5 sequence (P47901 whole entry): T4 sequence (whole entry)

Vasopressin V1a receptor [12] = target: T3, Vasopressin V1a receptor; test: Displacement of [3H]-AVP from human vasopressin V1a receptor expressed in CHO cells after 30 mins; format: cell-based
Target sequence in this assay (P37288 whole entry): as the sequence (P37288 whole entry) above

Vasopressin V2 receptor [13] = target: T1, Vasopressin V2 receptor; test: Binding affinity to SNAP-tagged vasopressin V2 receptor expressed in HEK293 cells after 1 hr by TR-FRET assay; format: cell-based
Procedure, shortened: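 HEK 293T cells electroporated with SNAP-tag–V2R and grown 48 h. Receptor labeled 1 h at 37 °C with SNAP-Lumi4-Tb (100 nM) or SNAP-RED (300 nM), then washed. Rising fluorescent-ligand concentrations added and incubated overnight at 4 °C. TR-FRET read with excitation 340 nm, emission 620/665 nm. Nonspecific binding taken with 10 μM unlabeled ligand. Kd from saturation, three experiments in triplicate.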

Vasopressin V1a receptor [14] = target: T3, Vasopressin V1a receptor; test: Binding affinity to SNAP-tagged vasopressin V1a receptor expressed in COS7 cells assessed as interaction with vasopressin V2/V1a receptor dimer after 1 hr by FRET assay; format: cell-based; conditions: COS-7; procedure, shortened: as §2
Target sequence in this assay (P37288 whole entry, looked up): as the sequence (P37288 whole entry) above

Vasopressin V1a receptor [15] = target: T3, Vasopressin V1a receptor; test: Binding affinity to SNAP-tagged vasopressin V1a receptor expressed in COS7 cells after 1 hr by FRET assay; format: cell-based; conditions: COS-7; procedure, shortened: as §2
Target sequence in this assay (P37288 whole entry, looked up): as the sequence (P37288 whole entry) above

T1 sequence (P30518 whole entry): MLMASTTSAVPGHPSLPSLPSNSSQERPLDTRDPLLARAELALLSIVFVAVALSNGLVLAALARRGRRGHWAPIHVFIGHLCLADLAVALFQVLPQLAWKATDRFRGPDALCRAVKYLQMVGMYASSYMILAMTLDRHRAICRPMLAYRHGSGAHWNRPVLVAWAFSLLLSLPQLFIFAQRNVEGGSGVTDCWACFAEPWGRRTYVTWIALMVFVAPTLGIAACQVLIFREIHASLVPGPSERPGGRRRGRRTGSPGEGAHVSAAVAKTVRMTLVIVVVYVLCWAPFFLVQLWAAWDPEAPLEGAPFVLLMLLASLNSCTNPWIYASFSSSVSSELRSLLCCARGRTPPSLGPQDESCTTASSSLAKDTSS

| Ki [1] [nM] | inhibition (Vasopressin V2 receptor [2]) | Activity (Vasopressin V2 receptor [3]) | Ki (Oxytocin receptor [4]) [nM] | Ki (Vasopressin V1a receptor [5]) [nM] | Ki (Vasopressin V2 receptor [6]) [nM] | Ki [7] [nM] | Activity (Vasopressin V2 receptor [8]) | Activity (Vasopressin V2 receptor [9]) | Ratio Ki (Homo sapiens) | Ki (Oxytocin receptor [10]) [nM] | inhibition [11] [%] | Ki (Vasopressin V1b receptor) [nM] | Ki (Vasopressin V1a receptor [12]) [nM] | Kd (Vasopressin V2 receptor [13]) [nM] | Kb (Vasopressin V2 receptor [2]) [nM] | Activity (Vasopressin V1a receptor [14]) | Activity (Vasopressin V1a receptor [15]) | Structure (SMILES) |
| --- | --- | --- | --- | --- | --- | --- | --- | --- | --- | --- | --- | --- | --- | --- | --- | --- | --- | --- |
| 7.2 | Dose-dependent effect | inactive | 30 | 8.1 | 2.68 | 7.2 | – | – | – | – | – | – | – | – | – | – | – | Cc1ccccc1C(=O)Nc1ccc(C(=O)N2CCCCc3ccccc32)cc1 |
| – | Dose-dependent effect | inactive | – | – | 5.69 | – | Active | Active | 32 | 184 | < 50 | > 10000 | 621 | 1.38 | 0.1 | – | – | CCN1/C(=C/C=C/C=C/C2=[N+](CC)c3ccc(S(=O)(=O)[O-])cc3C2(C)C)C(C)(CCCC(=O)NCCn2cc(CNC(=O)CCC(=O)NC3CCCN(C(=O)c4ccc(NC(=O)c5ccccc5-c5ccccc5)cc4)c4ccccc43)nn2)c2cc(S(=O)(=O)O)ccc21 (configuration not stated) |
| – | – | – | – | – | – | – | – | – | – | – | – | – | – | – | – | Active | Active | COc1ccc(C[C@@H](NC(=O)CCc2ccc(O)cc2)C(=O)N[C@@H](Cc2ccccc2)C(=O)N[C@@H](CCC(N)=O)C(=O)N[C@@H](CC(N)=O)C(=O)N[C@@H](CCCNC(=N)N)C(=O)N2CCC[C@H]2C(=O)N[C@@H](CCCCNC(=O)CCCCC2(C)C(/C=C/C=C/C=C3\N(CCCS(=O)(=O)O)c4ccc(S(=O)(=O)[O-])cc4C3(C)C)=[N+](CCCS(=O)(=O)O)c3ccc(S(=O)(=O)O)cc32)C(N)=O)cc1 (some centres not stated) |
| 7.6 | Dose-dependent effect | inactive | 63 | 14.1 | – | 7.5 | – | – | – | – | – | – | – | – | – | – | – | O=C(Nc1ccc(C(=O)N2CCCCc3ccccc32)cc1)c1ccccc1-c1ccccc1 |
